Measurements from article PMC8132106 (Cancer chemotherapy and pharmacology, 2019).
Where two headings read alike, the source gives them in different places.

Columns and labels:
[1] = tested on: AR + TNBC; details: cited from earlier work
[2] = tested on: mCRPC; details: compared to placebo, cited from earlier work
[3] = Previously reported noncompartmental clinical PK of seviteronel; assay type: in vivo, human; details: with BID dosing, predicted from half-lives of 6.4 to 9.2 h
[4] = tested on: CYP2C19; details: 1uM substrate over 60 min; ref unpublished data on file; cited from earlier work
[5] = Population PK model of seviteronel; assay type: in vivo, human; details: for predicted accumulation: from simulated half-life 17.5 h
Summary of the method: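 Dense and sparse plasma concentrations (sparse from cycle 1 day 14, then every other cycle; LC-MS/MS; BQL excluded) were pooled; fed and fasted first doses counted as separate patients. One-, two- and three-compartment models with first-order or saturable absorption/elimination were tested, with exponential between-subject variability. Covariates tested: sex, body weight, prandial status, dexamethasone. Selection used OFV (−2LL; ΔOFV > 3.84, α = 0.05). Evaluation used a VPC with 200 simulated replicates (5th/50th/95th percentiles) and a split-off trough validation dataset.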

[6] = men taking 600 mg QD; cited from earlier work
[7] = cited from earlier work
[8] = tested on: CYP17 lyase; details: cited from earlier work
[9] = Noncompartmental analysis of seviteronel plasma PK in patients; assay type: in vivo, human
[10] = tested on: CYP2C9; details: 1uM substrate over 60 min; ref unpublished data on file; cited from earlier work
[11] = tested on: CYP3A4; details: 1μM substrate over 60 min; ref unpublished data on file; cited from earlier work
[12] = apparent oral inter-compartmental clearance
[13] = apparent oral total systemic clearance
[14] = apparent oral volume of distribution of the central compartment
[15] = apparent oral volume of distribution of the peripheral compartment
[16] = transit rate between compartments of the transit absorption model

## CNC(=O)c1ccc(N2C(=S)N(c3ccc(C#N)c(C(F)(F)F)c3)C(=O)C2(C)C)cc1F [enzalutamide]
[1]; single-arm, open-label study, women with AR + (≥ 10% by IHC) TNBC
  radiographic progression-free survival (rPFS): 14.7 weeks
[2]; post-chemotherapy
  improvement in overall survival (OS): 4.8 mo
  overall reduction in risk of death: 37%
[2]; pre-chemotherapy
  improvement in overall survival (OS): 2.4 mo
  overall reduction in risk of death: 29%

## CC(C)[C@](O)(c1ccc2cc(OC(F)F)c(OC(F)F)cc2c1)c1c[nH]nn1 [seviteronel]
[3]
  predicted accumulation to steady-state: 37–68%
[4]
  loss of substrate: 100%
[5]; 200 replicates
  CL/F, bootstrap mean estimate: 6.89 L/h
  Ka, bootstrap mean estimate: 2.47 h⁻¹
  Ktr, bootstrap mean estimate: 1.98 L/h
  Q/F, bootstrap mean estimate: 6.99 L/h
  V/F, bootstrap mean estimate: 99.97 L
  Vp/F, bootstrap mean estimate: 352.6 L
[5]; after accounting for sex effect
  BSV on CL/F: 45%
[5]; [12]
  Q/F, base model estimate: 6.99 L/h
  Q/F, final model estimate: 6.99 L/h
[5]; [13]
  CL/F, base model estimate: 7.15 L/h
  CL/F, final model estimate: 6.69 L/h
[5]; [14]
  V/F, base model estimate: 69.9 L
  V/F, final model estimate: 99.97 L
[5]; [15]
  Vp/F, base model estimate: 369 L
  Vp/F, final model estimate: 343.4 L
[5]; before sex and body weight were included on CL/F
  BSV of V/F: 62.9%
[5]; covariate effect on CL/F by Sex
  dCLdSex, final model estimate: 0.5883
[5]; covariate effect on CL/F by Sex, 200 replicates
  dCLdSex, bootstrap mean estimate: 0.559
[5]; covariate effect on CL/F by body weight
  dCLdWt, final model estimate: 0.2514
[5]; covariate effect on CL/F by body weight, 200 replicates
  dCLdWt, bootstrap mean estimate: 0.3595
[5]; final model
  Between subject variability (%CV; ω) on Ka: 133%
  Between subject variability (%CV; ω) on Ktr: 94.9%
  Between subject variability (%CV; ω) on Q/F: 51.5%
  Between subject variability (%CV; ω) on V/F: 51.4%
  Between subject variability (%CV; ω) on Vp/F: 35.9%
[5]; final model, sex and body weight on CL/F
  Between subject variability (%CV; ω) on CL/F: 37.4%
[5]; first-order absorption rate
  Ka, base model estimate: 1.99 h⁻¹
  Ka, final model estimate: 2.49 h⁻¹
[5]; overall, before covariates
  BSV on CL/F: 59.6%
[5]; [16]
  Ktr, base model estimate: 1.99 L/h
  Ktr, final model estimate: 1.99 L/h
[5]; with BID dosing
  predicted accumulation: 164%
[5]; with QD dosing
  predicted accumulation: 63%
[6]
  CMAX: 4403 ± 1817 ng/mL
[7]; 450 mg QD
  DLTs: no reported DLTs
[7]; CRPC men treated with seviteronel
  time for drug-related adverse events to resolve to baseline: 2–3 weeks
[7]; women
  Grade 1 events, 600 mg QD relative to 450 mg QD: five times more
[8]
  selectivity for inhibition of CYP17 lyase versus hydroxylase: tenfold
[9]; Study 001, fasted vs fed
  food effect on PK: no statistically-significant food effect
[9]; Study 002
  half-life longer with 48 h sampling than calculated with 0–24 h sampling: ~ 60%
[9]; Study 002, QD dosing
  steady-state AUCTAU higher than first-dose AUCINF: ~ 60%
[9]; dexamethasone 0.5 mg daily co-administration
  steady-state trough levels with vs without dexamethasone: no statistically significant differences were observed
[9]; observed plasma concentrations, Fig. 1
  accumulation at steady-state: ~ 60%
[10]
  loss of substrate: 100%
[11]
  loss of substrate: 57%

## CC(=O)O[C@H]1CC[C@@]2(C)C(=CC[C@@H]3[C@@H]2CC[C@]2(C)C(c4cccnc4)=CC[C@@H]32)C1 [abiraterone acetate]
[1]; in combination with prednisone, women with AR + (> 0% by IHC) TNBC
  radiographic progression-free survival (rPFS): 11.2 weeks
